From ChEMBL document CHEMBL1153988 (J Med Chem, 2009)
Calls of active or inactive are those of the source. The rule behind the calls is not given here.

Legend:
Rattus norvegicus [1] = assay: Anticonvulsant activity in albino Sprague-Dawley rat assessed as protection against scMet-induced seizures at 75 mg/kg, po after 2 hrs; type: functional
Method in brief: (§1)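 Male Sprague-Dawley albino rats (100-150 g) were given the compound orally as a suspension in 0.5% methylcellulose. Seizures were induced by subcutaneous pentylenetetrazol, dissolved in 0.9% saline as a 2.82% solution. The read-out was animals protected over animals tested.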

Mus musculus [2] = assay: Anticonvulsant activity in CF1 albino mouse assessed as protection against scMet-induced seizures at 300 mg/kg, ip after 0.5 hrs; type: functional, organism-based; design: dose 300 mg/kg
Method in brief: (§2)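 Adult male CF no. 1 albino mice (18-25 g) dosed intraperitoneally with compound suspended in 0.5% methylcellulose (0.01 mL/g). Convulsant challenge given subcutaneously as a 0.85% pentylenetetrazol solution in 0.9% saline. Read-out is animals protected over animals tested, with neurotoxicity scored in parallel.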

Mus musculus [3] = assay: Anticonvulsant activity in CF1 albino mouse assessed as protection against scMet-induced seizures at 300 mg/kg, ip after 4 hrs; type: functional, organism-based; design: dose 300 mg/kg; method in brief: as §2
Mus musculus [4] = assay: Neurotoxicity in CF1 albino mouse at 30 mg/kg, ip after 0.5 hrs; type: toxicity, organism-based; design: dose 30 mg/kg, route intraperitoneal; settings: in vivo
Method in brief: (§3)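 Male CF no. 1 albino mice (18-25 g) received a single ip dose as a suspension in 0.5% methylcellulose. The read-out was the number of animals showing neurotoxicity (minimal motor impairment) over the number tested.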

Rattus norvegicus [5] = assay: Anticonvulsant activity in albino Sprague-Dawley rat assessed as protection against scMet-induced seizures at 75 mg/kg, po after 4 hrs; type: functional, organism-based; design: dose 75 mg/kg; method in brief: as §1
Rattus norvegicus [6] = assay: Anticonvulsant activity in albino Sprague-Dawley rat assessed as protection against scMet-induced seizures at 75 mg/kg, po after 15 mins; type: functional, organism-based; design: dose 75 mg/kg; method in brief: as §1
Rattus norvegicus [7] = assay: Anticonvulsant activity in albino Sprague-Dawley rat assessed as protection against maximal electroshock-induced seizures at 75 mg/kg, po after 4 hrs; type: functional
Method in brief: (§4)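 Adult male Sprague-Dawley albino rats (100-150 g) dosed orally with compound suspended in 0.5% methylcellulose (0.04 mL per 10 g). Maximal electroshock challenge at the stated time. Protection is scored in 25% steps as the fraction of animals protected, with neurotoxicity recorded in parallel.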

Mus musculus [8] = assay: Neurotoxicity in CF1 albino mouse at 30 mg/kg, ip after 4 hrs; type: toxicity, organism-based; design: dose 30 mg/kg, route intraperitoneal; settings: in vivo; method in brief: as §3
Mus musculus [9] = assay: Anticonvulsant activity in CF1 albino mouse assessed as protection against maximal electroshock-induced seizures at 30 mg/kg, ip after 4 hrs; type: functional, organism-based; design: dose 30 mg/kg
Method in brief: (§5)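 Adult male CF no. 1 albino mice (18-25 g). Test compound suspended in 0.5% methylcellulose and given intraperitoneally at 0.01 mL/g body weight. Maximal electroshock challenge at the stated time. Read-out is the number of animals protected over the number tested; neurotoxicity is scored in parallel.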

Mus musculus [10] = assay: Anticonvulsant activity in CF1 albino mouse assessed as protection against scMet-induced seizures at 30 mg/kg, ip after 4 hrs; type: functional, organism-based; design: dose 30 mg/kg; method in brief: as §2
Rattus norvegicus [11] = assay: Anticonvulsant activity in albino Sprague-Dawley rat assessed as protection against maximal electroshock-induced seizures at 75 mg/kg, po after 2 hrs; type: functional, organism-based; design: dose 75 mg/kg; method in brief: as §4
Mus musculus [12] = assay: Anticonvulsant activity in CF1 albino mouse assessed as protection against maximal electroshock-induced seizures at 30 mg/kg, ip after 0.5 hrs; type: functional, organism-based; design: dose 30 mg/kg; method in brief: as §5
Mus musculus [13] = assay: Anticonvulsant activity in CF1 albino mouse assessed as protection against maximal electroshock-induced seizures at 300 mg/kg, ip after 4 hrs; type: functional, organism-based; design: dose 300 mg/kg; method in brief: as §5
Rattus norvegicus [14] = assay: Anticonvulsant activity in albino Sprague-Dawley rat assessed as protection against maximal electroshock-induced seizures at 75 mg/kg, po after 1 hr; type: functional, organism-based; design: dose 75 mg/kg; method in brief: as §4
Mus musculus [15] = assay: Anticonvulsant activity in CF1 albino mouse assessed as protection against maximal electroshock-induced seizures at 100 mg/kg, ip after 4 hrs; type: functional, organism-based; design: dose 100 mg/kg; method in brief: as §5
Mus musculus [16] = assay: Anticonvulsant activity in CF1 albino mouse assessed as protection against maximal electroshock-induced seizures at 100 mg/kg, ip after 0.5 hrs; type: functional, organism-based; design: dose 100 mg/kg; method in brief: as §5
Rattus norvegicus [17] = assay: Anticonvulsant activity in albino Sprague-Dawley rat assessed as protection against scMet-induced seizures at 75 mg/kg, po after 30 mins; type: functional, organism-based; design: dose 75 mg/kg; method in brief: as §1
Mus musculus [18] = assay: Anticonvulsant activity in CF1 albino mouse assessed as protection against maximal electroshock-induced seizures at 300 mg/kg, ip after 0.5 hrs; type: functional, organism-based; design: dose 300 mg/kg; method in brief: as §5
Mus musculus [19] = assay: Anticonvulsant activity in CF1 albino mouse assessed as protection against scMet-induced seizures at 100 mg/kg, ip after 4 hrs; type: functional, organism-based; design: dose 100 mg/kg; method in brief: as §2
Rattus norvegicus [20] = assay: Anticonvulsant activity in albino Sprague-Dawley rat assessed as protection against maximal electroshock-induced seizures at 75 mg/kg, po after 15 mins; type: functional; method in brief: as §4
Rattus norvegicus [21] = assay: Anticonvulsant activity in albino Sprague-Dawley rat assessed as protection against maximal electroshock-induced seizures at 75 mg/kg, po after 30 mins; type: functional; method in brief: as §4
Mus musculus [22] = assay: Anticonvulsant activity in CF1 albino mouse assessed as protection against scMet-induced seizures at 100 mg/kg, ip after 0.5 hrs; type: functional, organism-based; design: dose 100 mg/kg; method in brief: as §2
Rattus norvegicus [23] = assay: Anticonvulsant activity in albino Sprague-Dawley rat assessed as protection against scMet-induced seizures at 75 mg/kg, po after 1 hr; type: functional, organism-based; design: dose 75 mg/kg; method in brief: as §1
Rattus norvegicus [24] = assay: Neurotoxicity in albino Sprague-Dawley rat assessed as animal exhibiting toxicity at 75 mg/kg, po; type: organism-based; design: dose 75 mg/kg, route oral; settings: in vivo
Method in brief: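 Neurotoxicity was scored in male Sprague-Dawley albino rats (100-150 g) dosed orally with a suspension in 0.5% methylcellulose. The read-out was the fraction of animals showing neurotoxicity (minimal motor impairment).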

Mus musculus [25] = assay: Anticonvulsant activity in CF1 albino mouse assessed as protection against scMet-induced seizures at 30 mg/kg, ip after 0.5 hrs; type: functional, organism-based; design: dose 30 mg/kg; method in brief: as §2
Mus musculus [26] = assay: Neurotoxicity in CF1 albino mouse at 300 mg/kg, ip after 4 hrs; type: toxicity, organism-based; design: dose 300 mg/kg, route intraperitoneal; settings: in vivo; method in brief: as §3

Q: Which Activity (Rattus norvegicus [1]) does the source give for CC1(C)C(C)(C)C1(Cl)C(=O)O here?
A: 25%

Q: What about the Activity (Mus musculus [2]) of the same molecule?
A: Non-toxic

Q: And the Activity (Mus musculus [3])?
A: Non-toxic

Q: And the Activity (Mus musculus [4])?
A: Non-toxic

Q: What about the Activity (Rattus norvegicus [5]) of the same molecule?
A: inactive

Q: And the Activity (Rattus norvegicus [6])?
A: inactive

Q: What about the Activity (Rattus norvegicus [7]) of the same molecule?
A: 25%

Q: What about the Activity (Mus musculus [8]) of the same molecule?
A: Non-toxic

Q: And the Activity (Mus musculus [9])?
A: Non-toxic

Q: What about the Activity (Mus musculus [10]) of the same molecule?
A: Non-toxic

Q: And the Activity (Rattus norvegicus [11])?
A: inactive

Q: And the Activity (Mus musculus [12])?
A: Non-toxic

Q: What about the Activity (Mus musculus [13]) of the same molecule?
A: Non-toxic

Q: What about the Activity (Rattus norvegicus [14]) of the same molecule?
A: inactive

Q: What about the Activity (Mus musculus [15]) of the same molecule?
A: Non-toxic

Q: And the Activity (Mus musculus [16])?
A: Non-toxic

Q: What about the Activity (Rattus norvegicus [17]) of the same molecule?
A: inactive

Q: What about the Activity (Mus musculus [18]) of the same molecule?
A: Non-toxic

Q: And the Activity (Mus musculus [19])?
A: Non-toxic

Q: And the Activity (Rattus norvegicus [20])?
A: 25%

Q: And the Activity (Rattus norvegicus [21])?
A: 25%

Q: And the Activity (Mus musculus [22])?
A: Non-toxic

Q: And the Activity (Rattus norvegicus [23])?
A: inactive

Q: What about the Activity (Rattus norvegicus [24]) of the same molecule?
A: Not Active

Q: And the Activity (Mus musculus [25])?
A: Non-toxic

Q: What about the Activity (Mus musculus [26]) of the same molecule?
A: Non-toxic
